Laboratory results published in ChEMBL document CHEMBL4680268, “Pharmacomodulations of the benzoyl-thiosemicarbazide scaffold reveal antimicrobial agents targeting d-alanyl-d-alanine ligase in bacterio” (Eur J Med Chem, 2020).
≈ marks a conversion by molar mass, not a printed value. Calls of active or inactive are those of the source. The calls are words filed in the database; no cut-off is given here.

Legend:
Staphylococcus aureus [1] = experiment: Inhibition of Ddl in Staphylococcus aureus ATCC 25923 assessed as increase in D-Ala/D-Ala-D-Ala ratio at 2 times MIC incubated for 30 mins by UHPLC-MS/MS analysis
How it was run: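 Log-phase S. aureus ATCC 25923 in MHB with 5% DMSO (from OD₆₀₀ 0.05) treated with compound at 2× MIC for 0–30 min; untreated and D-cycloserine 2× MIC controls. Cells chilled, pelleted, washed in M9, lysed in ice-cold MeOH/H₂O/formic acid 80:20:0.1, supernatants derivatized with Marfey's reagent in triplicate; L-Ala, D-Ala, D-Ala-D-Ala quantified by UPLC-MS/MS.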

Enterococcus faecalis [2] = experiment: Antibacterial activity against Enterococcus faecalis ATCC 29212 assessed as reduction in bacterial growth incubated for 18 to 24 hrs by broth microdilution method; assay type: functional; settings: time 18-24 hrs
Staphylococcus aureus [3] = experiment: Bacteriostatic activity against Staphylococcus aureus ATCC 25923 assessed as reduction in bacterial growth at 1 and 2 times MIC measured upto 24 hrs by time kill assay; assay type: functional, organism-based; settings: time hrs <=24
How it was run: (§1)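 S. aureus ATCC 25923 grown overnight in CAMHB, pelleted, resuspended; compound added at 1, 2 or 5× MIC to give 10⁶ CFU/mL start with 5% DMSO (DMSO-only control). Sampled at 0, 5, 15, 30 min, 1, 2, 7, 24 h; 10-fold PBS dilutions plated on charcoal TSA, counted after 24 h at 37 °C. Bactericidal = ≥3-log₁₀ drop in 24 h; triplicate, mean ± SD.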

Staphylococcus aureus [4] = experiment: Antibacterial activity against Staphylococcus aureus ATCC 25923 assessed as reduction in bacterial growth incubated for 18 to 24 hrs by broth microdilution method; assay type: functional; settings: time 18-24 hrs
Escherichia coli = experiment: Antibacterial activity against Escherichia coli ATCC 25922 assessed as reduction in bacterial growth incubated for 18 to 24 hrs by broth microdilution method; assay type: functional, organism-based; settings: time 18-24 hrs
How it was run: (§2)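 Microdilution in cation-adjusted Mueller-Hinton broth per CLSI; two-fold compound series in CAMHB with 5% DMSO mixed 1:1 with bacterial suspension, giving 10⁶ bacteria/mL inoculum and 2.5% DMSO final. Top concentrations 0.1, 0.4 or 0.8 mM depending on solubility. Incubated 18–24 h at 37 °C; MIC read as lowest concentration preventing visible growth.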

Klebsiella pneumoniae = experiment: Antibacterial activity against Klebsiella pneumoniae ATCC700603 assessed as reduction in bacterial growth incubated for 18 to 24 hrs by broth microdilution method; assay type: functional, organism-based; settings: 700603, time 18-24 hrs; how it was run: as §2
Enterococcus faecalis [5] = experiment: Antibacterial activity against vancomycin resistant Enterococcus faecalis BM4575 harboring VanE genotype, constitutive expression of Ddl and VanE D-Ala-D-Ser ligase assessed as reduction in bacterial growth incubated for 18 to 24 hrs by broth microdilution method; assay type: functional; settings: time 18-24 hrs
How it was run: (§3)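 Broth microdilution in cation-adjusted Mueller-Hinton broth per CLSI; inoculum 10⁶ bacteria/mL. Two-fold serial dilutions, compound in broth with 5% DMSO mixed 1:1 with bacterial suspension, giving 2.5% DMSO final. Top concentration 0.1, 0.4 or 0.8 mM depending on solubility. Incubated 18–24 h at 37 °C. MIC = lowest concentration preventing visible growth.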

[6] = Solubility of the compound in 1% DMSO at 5XMIC against Staphylococcus aureus ATCC 25923; assay type: physicochemical
[7] = Inhibition of recombinant Enterococcus faecalis C-terminal His6-tagged DdlB expressed in Escherichia coli LMG194 using D-Ala as substrate preincubated with enzyme for 30 mins followed by substrate addition and measured after 20 mins by malachite green based colorimetric analysis
How it was run: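 DdlB (20 mg/L) malachite green phosphate assay: enzyme, inhibitor and 500 µM ATP preincubated 30 min at 30 °C in Tris-HCl pH 7.4 buffer with MgCl₂, KCl and 10% DMSO, then 1 mM D-Ala for 20 min; A650 read. IC₅₀ from 11 concentrations, also run with 0.01% Triton X-100; mean ± SD of triplicates, n ≥ 2; EC₅₀ given where maximal inhibition stayed below 50%.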

THP-1 [8] = experiment: Cytotoxicity against human THP-1 cells assessed as reduction in cell viability at 1 times MIC measured after 1 to 2 hrs by trypan blue exclusion assay; assay type: cell-based; settings: time 1-2 hrs
How it was run: (§4)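 Aliquots taken at 1, 2, 6, 24 h, mixed 1:1 with 0.4% Trypan blue for 5 min; percent blue-stained cells counted by light microscopy. DMSO control; triplicate, mean ± SD.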

Cell membrane [9] = experiment: Disruption of bacterial cell membrane in Staphylococcus aureus ATCC 25923 assessed as increase in PI uptake at 5 times MIC measured every 10 mins for 1 hr by PI dye based spectrophotometry
How it was run: (§5)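 Mid-log S. aureus ATCC 25923 (grown in MHB from OD₆₀₀ 0.05) washed into BET buffer (pH 7.5) at 1.11×10⁶ CFU/mL with 12 nM propidium iodide; compound at 1, 2, 5× MIC, 5% DMSO final. SDS 0.5% positive, buffer negative control. Fluorescence (ex 532/em 620 nm) read in the dark every 10 min for 2 h; triplicate.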

Staphylococcus aureus [10] = experiment: Antibacterial activity against hospital-acquired vancomycin resistant Staphylococcus aureus VRS-1 assessed as reduction in bacterial growth incubated for 18 to 24 hrs by broth microdilution method; assay type: functional; settings: time 18-24 hrs; how it was run: as §3
Staphylococcus aureus [11] = experiment: Antibacterial activity against community-acquired methicillin and erythromycin resistant Staphylococcus aureus SA325 assessed as reduction in bacterial growth incubated for 18 to 24 hrs by broth microdilution method; assay type: functional; settings: time 18-24 hrs; how it was run: as §3
Enterococcus faecalis [12] = experiment: Antibacterial activity against vancomycin resistant Enterococcus faecalis JH2-2::C1 harboring constitutive expression of Ddl and vanB ligase assessed as reduction in bacterial growth incubated for 18 to 24 hrs by broth microdilution method; assay type: functional; settings: time 18-24 hrs; how it was run: as §3
Enterococcus faecalis [13] = experiment: Antibacterial activity against vancomycin resistant Enterococcus faecalis BM4390 harboring VanB mutant with inactive Ddl and constitutive expression of D-Ala-D-Lac assessed as reduction in bacterial growth incubated for 18 to 24 hrs by broth microdilution method; assay type: functional; settings: time 18-24 hrs; how it was run: as §3
Staphylococcus aureus [14] = experiment: Antibacterial activity against methicillin and linezolid resistant Staphylococcus aureus NRS119 assessed as reduction in bacterial growth incubated for 18 to 24 hrs by broth microdilution method; assay type: functional; settings: time 18-24 hrs; how it was run: as §3
Pseudomonas aeruginosa = experiment: Antibacterial activity against Pseudomonas aeruginosa PAO1 assessed as reduction in bacterial growth incubated for 18 to 24 hrs by broth microdilution method; assay type: functional, organism-based; settings: time 18-24 hrs; how it was run: as §2
[15] = Cytotoxicity against human THP-1 cells assessed as reduction in cell viability at 2 times MIC measured after 1 to 2 hrs by trypan blue exclusion assay; assay type: cell-based; settings: time 1-2 hrs, read-out: INH; how it was run: as §4
Cell membrane [16] = experiment: Disruption of bacterial cell membrane in Staphylococcus aureus ATCC 25923 assessed as reduction in bacterial colonies at 5X MIC measured after 2 hrs by time-kill kinetics assay
Staphylococcus aureus [17] = experiment: Bactericidal activity against Staphylococcus aureus ATCC 25923 assessed as reduction in bacterial growth at 5 times MIC measured after 7 hrs by time kill assay; assay type: functional, organism-based; how it was run: as §1
Staphylococcus aureus [18] = experiment: Antibacterial activity against methicillin resistant and vancomycin intermediate resistant Staphylococcus aureus MU50 assessed as reduction in bacterial growth incubated for 18 to 24 hrs by broth microdilution method; assay type: functional; settings: time 18-24 hrs; how it was run: as §3
Staphylococcus aureus [19] = experiment: Antibacterial activity against hospital-acquired methicillin/ciprofloxacin and moxifloxacin resistant Staphylococcus aureus SA481 assessed as reduction in bacterial growth incubated for 18 to 24 hrs by broth microdilution method; assay type: functional; settings: time 18-24 hrs; how it was run: as §3
Cell membrane [20] = experiment: Disruption of bacterial cell membrane in Staphylococcus aureus ATCC 25923 assessed as increase in PI uptake by measuring increase in fluorescence intensity at 5 times MIC measured every 10 mins for 2 hrs by PI dye based spectrophotometry; how it was run: as §5
THP-1 [21] = experiment: Cytotoxicity against human THP-1 cells assessed as reduction in cell viability at 2 to 5 times MIC measured after 6 hrs by trypan blue exclusion assay; assay type: cell-based; settings: thp-1, 6 h; how it was run: as §4
Staphylococcus aureus [22] = experiment: Bactericidal activity against Staphylococcus aureus ATCC 25923 assessed as reduction in bacterial growth at 5 times MIC measured after 24 hrs by time kill assay; assay type: functional, organism-based; how it was run: as §1
THP-1 [23] = experiment: Cytotoxicity against human THP-1 cells assessed as reduction in cell viability at 1 times MIC measured after 6 hrs by trypan blue exclusion assay; assay type: cell-based; settings: thp-1, 6 h; how it was run: as §4
[24] = Inhibition of Ddl in Streptococcus faecalis ATCC 8043 using D-[1-14C]-alanine as substrate preincubated with enzyme for 40 mins followed by substrate and addition and measured after 30 mins by TLC analysis; design: species or system Enterococcus faecalis
Cell membrane [25] = experiment: Disruption of bacterial cell membrane in Staphylococcus aureus ATCC 25923 assessed as increase in PI uptake at 1 to 5 times MIC measured every 10 mins for 2 hrs by PI dye based spectrophotometry; how it was run: as §5

Structure (SMILES) | inhibition (Staphylococcus aureus [1]) | MIC (Enterococcus faecalis [2]) [µM] | Activity (Staphylococcus aureus [3]) | MIC (Staphylococcus aureus [4]) [µM] | Activity (Escherichia coli) | Activity (Klebsiella pneumoniae) | MIC (Enterococcus faecalis [5]) [µM] | IC50 [7] [µM] | Activity (THP-1 [8]) | MIC (Staphylococcus aureus [10]) [µM] | MIC (Staphylococcus aureus [11]) [µM] | MIC (Enterococcus faecalis [12]) [µM] | MIC (Enterococcus faecalis [13]) [µM] | MIC (Staphylococcus aureus [14]) [µM] | Activity (Pseudomonas aeruginosa) | cytotoxicity at 2 x MIC [15] [%] | Activity (Cell membrane [16]) [log10CFU/ml] | MIC (Staphylococcus aureus [18]) [µM] | MIC (Staphylococcus aureus [19]) [µM] | also measured
Oc1ccccc1-c1n[nH]c(=S)n1-c1ccc(Cl)c(Cl)c1 | Active | 400 (≈ 135 µg/mL) | Active | 400 (≈ 135 µg/mL) | inactive | inactive | 400 (≈ 135 µg/mL) | 299 | Non-Toxic | 400 (≈ 135 µg/mL) | 400 (≈ 135 µg/mL) | 400 (≈ 135 µg/mL) | > 800 | 400 (≈ 135 µg/mL) | inactive | 5 | 2 | 400 (≈ 135 µg/mL) | 800 (≈ 271 µg/mL) | solubility [6]: Insoluble; Activity (Cell membrane [9]): Active; Activity (Staphylococcus aureus [17]): Active
Oc1ccccc1/C=N/NC(=S)Nc1ccc(Cl)c(Cl)c1 | Active | 12.5 (≈ 4.25 µg/mL) | Active | 12.5 (≈ 4.25 µg/mL) | inactive | inactive | 6.25 (≈ 2.13 µg/mL) | 1.48 | Non-Toxic | 12.5 (≈ 4.25 µg/mL) | 25 (≈ 8.51 µg/mL) | 3.12 (≈ 1.06 µg/mL) | 6.25 (≈ 2.13 µg/mL) | 12.5 (≈ 4.25 µg/mL) | inactive | 5 | < 1 | 25 (≈ 8.51 µg/mL) | 25 (≈ 8.51 µg/mL) | Activity (Cell membrane [20]): 15 RFU; Activity (THP-1 [21]): Toxic; Activity (Staphylococcus aureus [22]): Active; Activity (THP-1 [23]): Non-Toxic
C[C@@H](CP(=O)(O)[C@@H](C)N)C(=O)O | – | – | – | – | – | – | – | – | – | – | – | – | – | – | – | – | – | – | – | Ki [24]: 4 µM
N[C@H]1CONC1=O [LEVCYCLOSERINE] | Active | 1250 (≈ 128 µg/mL) | – | 313 (≈ 32 µg/mL) | – | – | > 5020 | 262 | – | 157 (≈ 16 µg/mL) | 1250 (≈ 128 µg/mL) | 5020 (≈ 512 µg/mL) | 5020 (≈ 512 µg/mL) | 627 (≈ 64 µg/mL) | – | – | – | 627 (≈ 64 µg/mL) | 1250 (≈ 128 µg/mL) | Activity (Cell membrane [25]): inactive
